Test [1] concerns the target T1, Type-1 angiotensin II receptor B (Rattus norvegicus, UniProt P29089).
T1 sequence (P29089 whole entry): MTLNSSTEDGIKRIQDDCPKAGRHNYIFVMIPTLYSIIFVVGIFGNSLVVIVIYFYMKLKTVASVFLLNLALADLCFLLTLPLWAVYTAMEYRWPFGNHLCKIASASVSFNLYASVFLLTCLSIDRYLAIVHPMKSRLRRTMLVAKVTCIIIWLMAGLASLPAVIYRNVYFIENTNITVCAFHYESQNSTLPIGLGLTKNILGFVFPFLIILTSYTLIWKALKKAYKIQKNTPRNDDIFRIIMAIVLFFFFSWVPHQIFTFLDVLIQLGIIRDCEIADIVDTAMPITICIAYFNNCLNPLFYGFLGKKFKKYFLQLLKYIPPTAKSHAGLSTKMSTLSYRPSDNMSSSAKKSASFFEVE
The test can be described thus: Inhibition of [125I]angiotensin-II binding to the angiotensin II receptor type 1 in rat uterine membranes. It is filed as cell membranes, Membrane.

For test [2], the target named is Angiotensin II receptor (Oryctolagus cuniculus). The test is described as follows: Antagonism of angiotensin-II mediated contraction of rabbit aortic rings expressed as pA2 (in vitro).
Test [3] deals with Rattus norvegicus. The test can be described thus: In vivo inhibition of pressor response to AII in rats following intragastric administration. The settings on record: po, read-out: ID50 (the source's name). It counts as functional. In a few lines: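 Male Sprague-Dawley rats anesthetized with methohexital 30 mg/kg ip. Femoral artery and vein catheterized, restrained, and allowed 3 h recovery. Arterial pressure recorded continuously, 1 h baseline, then AII infused at 50 ng/kg/min iv. Compound given intragastrically at 1-10 mg/kg. Change in mean arterial pressure compared at time points before and after dosing.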

Results on 39 molecules are retold here after ChEMBL document CHEMBL1126749, “Synthesis and structure-activity relationships of nonpeptide, potent triazolone-based angiotensin II receptor antagonists” (J Med Chem, 1993).

Broadly, the IC50 is the concentration at which inhibition is half-maximal. In general, pA2 refers to a measure of antagonist potency on a negative log scale. Higher therefore signals a more potent antagonist.

Take `CCCCc1nn(CCCCC(=O)O)c(=O)n1Cc1ccc(-c2ccccc2-c2nn[nH]n2)cc1`: the half-maximal inhibitory concentration (IC50) in test [1] was 12 nM. In test [2], the pA2 stood at 8.

In turn, `CCCCc1nn(CC(=O)C23C[C@H]4C[C@@H](C2)C[C@@H](C3)C4)c(=O)n1Cc1ccc(-c2ccccc2-c2nn[nH]n2)cc1` had a concentration for half-maximal inhibition (IC50) in test [1] of 25 nM. For the same molecule, the pA2 in test [2] stood at 8.1.

In test [1], `CCCCc1nn(CC(OCC)c2ccccc2)c(=O)n1Cc1ccc(-c2ccccc2-c2nn[nH]n2)cc1` (stereo not given) gave an IC50 of 15 nM.

In turn, `CCCCc1nn(CC(OC)c2ccccc2)c(=O)n1Cc1ccc(-c2ccccc2-c2nn[nH]n2)cc1` (stereo not given) came in with an IC50 in test [1] of 12 nM. In test [2], the pA2 is 7.8.

In the case of `CCCCc1nn(CC(O)c2ccccc2)c(=O)n1Cc1ccc(-c2ccccc2-c2nn[nH]n2)cc1` (stereo not given), the IC50 in test [1] was found to be 3.6 nM. This molecule registered a pA2 in test [2] of 8.3.

In test [1], `CCCCc1nn(CC(O)c2cc(OC)ccc2OC)c(=O)n1Cc1ccc(-c2ccccc2-c2nn[nH]n2)cc1` (stereo not given) came in with a half-inhibitory concentration (IC50) of 22 nM. Further, the pA2 in test [2] was found to be 8.1.

Take `CCCCc1nn(C(Cc2ccccc2)C(=O)c2ccccc2)c(=O)n1Cc1ccc(-c2ccccc2-c2nn[nH]n2)cc1` (stereo not given): in test [1], the half-maximal inhibitory concentration (IC50) amounted to 5800 nM.

`CCCCc1nn(CCC2CCCCC2)c(=O)n1Cc1ccc(-c2ccccc2-c2nn[nH]n2)cc1` came in with an IC50 in test [1] of 18 nM. This molecule gave a pA2 in test [2] of 7.9.

In test [1], `CCCCc1nn(CC(=O)OC(C)(C)C)c(=O)n1Cc1ccc(-c2ccccc2-c2nn[nH]n2)cc1` had an IC50 of 16 nM. Further, the pA2 in test [2] was found to be 7.1.

On to `CCCCc1nn(CC(OCC(=O)O)c2ccccc2)c(=O)n1Cc1ccc(-c2ccccc2-c2nn[nH]n2)cc1` (stereo not given), for which the concentration for half-maximal inhibition (IC50) in test [1] worked out at 30 nM.

`CCCCc1nn(CC(OCCC)c2ccccc2)c(=O)n1Cc1ccc(-c2ccccc2-c2nn[nH]n2)cc1` (stereo not given) returned an IC50 in test [1] of 45 nM. In test [2], this molecule gave a pA2 of 8.1.

For the molecule `CCCCc1nn(C(CC(=O)OCC)C(=O)c2ccccc2)c(=O)n1Cc1ccc(-c2ccccc2-c2nn[nH]n2)cc1` (stereo not given), the IC50 in test [1] is 36 nM. Also, the pA2 in test [2] is reported as 7.8.

The molecule `CCCCc1nn(CCCc2ccccc2)c(=O)n1Cc1ccc(-c2ccccc2-c2nn[nH]n2)cc1` gave an IC50 in test [1] of 18 nM. Also, the pA2 in test [2] worked out at 8.

The molecule `CCCCc1nn(CCc2ccccc2)c(=O)n1Cc1ccc(-c2ccccc2-c2nn[nH]n2)cc1` had a 50% inhibitory concentration (IC50) in test [1] of 3.1 nM. The molecule also gave a pA2 in test [2] of 9.8.

Consider `CCCCc1nn(CC(=O)c2cc(OC)ccc2OC)c(=O)n1Cc1ccc(-c2ccccc2-c2nn[nH]n2)cc1`, for which, in test [1], the IC50 amounted to 21 nM. This molecule had a pA2 in test [2] of 8.

Consider `CCCCc1nn(Cc2ccccc2)c(=O)n1Cc1ccc(-c2ccccc2-c2nn[nH]n2)cc1`, for which the 50% inhibitory concentration (IC50) in test [1] is 16 nM. Further, the pA2 in test [2] is 8.1.

With `CCCCc1nn(CC(OCc2ccccc2)c2ccccc2)c(=O)n1Cc1ccc(-c2ccccc2-c2nn[nH]n2)cc1` (stereo not given), in test [1], the concentration for half-maximal inhibition (IC50) was 280 nM. In test [2], this molecule had a pA2 of 7.7.

`CCCCc1nn(C/C=C/c2ccccc2)c(=O)n1Cc1ccc(-c2ccccc2-c2nn[nH]n2)cc1` came in with an IC50 in test [1] of 290 nM.

As to `CCCCc1nn(CCCCC(=O)OC)c(=O)n1Cc1ccc(-c2ccccc2-c2nn[nH]n2)cc1`, the IC50 in test [1] was determined as 4.4 nM.

The molecule `CCCCc1nn(CC(OCC(=O)OCC)c2ccccc2)c(=O)n1Cc1ccc(-c2ccccc2-c2nn[nH]n2)cc1` (stereo not given) had a half-inhibitory concentration (IC50) in test [1] of 180 nM. For the same molecule, in test [2], the pA2 came to 8.3.

Molecule `CCCCc1nn(CC(=O)OCC)c(=O)n1Cc1ccc(-c2ccccc2-c2nn[nH]n2)cc1` yielded a concentration for half-maximal inhibition (IC50) in test [1] of 9 nM. In test [2], this molecule displayed a pA2 of 7.8.

With `CCCCCCCCn1nc(CCCC)n(Cc2ccc(-c3ccccc3-c3nn[nH]n3)cc2)c1=O`, the IC50 in test [1] is 170 nM. This molecule registered a pA2 in test [2] of 8.5.

In turn, `CCCCc1nn(CC(=O)O)c(=O)n1Cc1ccc(-c2ccccc2-c2nn[nH]n2)cc1` returned an IC50 in test [1] of 91 nM. Moreover, the pA2 in test [2] was 7.8.

For `CCCCc1nn(CCCCCC(=O)OCC)c(=O)n1Cc1ccc(-c2ccccc2-c2nn[nH]n2)cc1`, the IC50 in test [1] worked out at 9.8 nM. This molecule gave a pA2 in test [2] of 7.6.

For the molecule `CCCCc1nn(CCCCCC(=O)O)c(=O)n1Cc1ccc(-c2ccccc2-c2nn[nH]n2)cc1`, the half-maximal inhibitory concentration (IC50) in test [1] came out at 17 nM. The molecule also showed a pA2 in test [2] of 8.7.

In turn, `CCCCCCn1nc(CCCC)n(Cc2ccc(-c3ccccc3-c3nn[nH]n3)cc2)c1=O` displayed an IC50 in test [1] of 8.7 nM. The molecule further had a pA2 in test [2] of 8.9.

For the molecule `CCCCc1nn(CCCC)c(=O)n1Cc1ccc(-c2ccccc2C(=O)O)cc1`, the half-maximal inhibitory concentration (IC50) in test [1] was determined as 101 nM. The same molecule had a pA2 in test [2] of 7.

For the molecule `CCCCc1nn(C(C)(C)C(=O)c2ccccc2)c(=O)n1Cc1ccc(-c2ccccc2-c2nn[nH]n2)cc1`, the IC50 in test [1] was found to be 43 nM. The molecule also returned a pA2 in test [2] of 7.7.

As for `CCCCc1nnc(O)n1Cc1ccc(-c2ccccc2-c2nn[nH]n2)cc1`, the IC50 in test [1] turned out to be 42 nM. In test [2], this molecule showed a pA2 of 7.1.

In test [1], `CCCCCn1nc(CCCC)n(Cc2ccc(-c3ccccc3-c3nn[nH]n3)cc2)c1=O` returned an IC50 of 5.6 nM. In test [2], this molecule registered a pA2 of 9.

In test [1], `CCCCc1nnc(O)n1Cc1ccc(-c2ccccc2C(=O)O)cc1` had a half-inhibitory concentration (IC50) of 1500 nM. In addition, the pA2 in test [2] was 5.5.

`CCCCc1nn(CCC(C)CC(C)(C)C)c(=O)n1Cc1ccc(-c2ccccc2-c2nn[nH]n2)cc1` (stereo not given): in test [1], the IC50 came to 35 nM. In addition, the pA2 in test [2] was 7.9.

The molecule `CCCCc1nn(CCC)c(=O)n1Cc1ccc(-c2ccccc2-c2nn[nH]n2)cc1` yielded an IC50 in test [1] of 15 nM. In test [2], this molecule displayed a pA2 of 8.2.

As for `CCCCc1nn(Cc2ccc3ccccc3c2)c(=O)n1Cc1ccc(-c2ccccc2-c2nn[nH]n2)cc1`, the IC50 in test [1] is 280 nM. Further, in test [2], the pA2 is listed as 6.5.

Take `CCCCc1nn(CC2CC2)c(=O)n1Cc1ccc(-c2ccccc2-c2nn[nH]n2)cc1`: the IC50 in test [1] stood at 15 nM.

On to `CCCCc1nn(CCCC)c(=O)n1Cc1ccc(-c2ccccc2-c2nnn[nH]2)cc1`, for which, in test [3], the ED50 is 2.1 mg/kg. In addition, the half-maximal inhibitory concentration (IC50) in test [1] came to 5.1 nM.

`CCCCc1nn(CC(=O)c2ccccc2)c(=O)n1Cc1ccc(-c2ccccc2-c2nn[nH]n2)cc1` gave a half-maximal inhibitory concentration (IC50) in test [1] of 7.9 nM.

In test [1], `CCCCc1nn(C(C)CC)c(=O)n1Cc1ccc(-c2ccccc2-c2nn[nH]n2)cc1` (stereo not given) showed a 50% inhibitory concentration (IC50) of 10 nM. Also, the pA2 in test [2] is listed as 8.7.

Molecule `CCCCc1nn(C(C)C)c(=O)n1Cc1ccc(-c2ccccc2-c2nnn[nH]2)cc1` yielded a 50% inhibitory concentration (IC50) in test [1] of 20 nM.
